# Shown are actives, neighbours in structure and some others; about 4.6% of the full set was active somewhere.
# ALR H2O2 inh: human ALR oxidase inhibition via reduced H2O2; purified ALR, DTT oxidation, H2O2 HRP-luminol luminescence; inhibition, % (no concentration beside the values); actives 3.8% (n = 290,000);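 active = mean replicate inhibition above about 79%, with every replicate also reaching it, limit read from the data; inconclusive = only one of the two criteria met; inactive = mean below limit and not every replicate reaching it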
# NALP1 yeast inh: inhibitors of NALP1 inflammasome in yeast; S. cerevisiae NALP1/ASC/caspase-1 growth, X-gal OD620, 72 h; inhibition, % at 10 µM; actives 0.61% (n = 280,000); AID 2071; in the data active = inhibition mostly above about 24%, no sharp cut-off; inactive = mostly below about 32%
# Arrestin-AP2 inh: inhibitors of human beta-arrestin and AP2 interaction; FITC-arrestin peptide / GST-AP2 beads, flow cytometry; AP2 beta2 appendage carries R879A mutation; inhibition, % at 10 µM; actives 0.31% (n = 340,000); AID 504490;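 active = inhibition above a set limit, near 3 SD of compounds lacking own fluorescence, cut at about 54% in these data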
#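 Measured by: flow cytometry, FL1 (488/535 nm); Material: AP2 appendage R879A on GSH beads; Evaluation: percent response; Timing: pre-incubation 12 min, peptide binding 1 h, room temperature; Also added: 50 nM FITC-arrestin peptide; Medium: PBS with 0.05% Tween 20 and 0.1% BSA.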
# PolyA inh: inhibitors of polyadenylation in S. cerevisiae; activity score, % at 12 µM; S. cerevisiae SKY197-pL101 polyadenylation reporter, beta-gal luminescence; efflux-impaired pdr1/pdr3 knockout yeast; score 100 = 6 SD above DMSO; actives 0.02% (n = 300,000);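 active = lowest replicate activity score at least 50, where 100 means six control SD above control mean; inconclusive = lowest score under 50 but half or more replicates reach 50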;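 note: yeast exposed to compound for 9 h at 30 °C; higher score means more reporter readthrough which indicates perturbed polyadenylation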
# DSG3 Ab inh: human desmoglein-3 autoantibody binding inhibition; binding (percent of control), % at 10 µM; actives 0.48% (n = 310,000); DSG3-coupled beads, scFv-anti-DSG3-GFP binding, flow cytometry; active compounds read low; P32926;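 active = binding more than 3 SD below its plate's average and above zero; inconclusive = below that plate limit but binding exactly zero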;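 note: hits lower antibody fragment binding to DSG3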
# NALP3 yeast inh: NALP3 inhibition in yeast | Yeast reconstituted NLRP3/ASC/caspase-1, beta-gal luminescence, 24 h | inhibition, % at 10 µM | actives 0.39% (n = 330,000);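 active = inhibition of 50% or more; inactive = inhibition below 50%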
# Arr-AP2 CP1: human beta-arrestin and AP2 interaction inhibition, cherry pick; shares compounds with Arrestin-AP2 inh; GST-AP2 beads, FITC arrestin peptide binding, flow cytometry; GST-fused beta2-adaptin appendage, R879A mutant; actives 2% (n = 1,300); inhibition, % at 10 µM;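 active = inhibition above a set limit, roughly 3 SD of non-fluorescent compound noise, cut at about 38% in these data; inactive = inhibition at or below that limit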;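 note: loss of bead fluorescence from 50 nM FITC arrestin peptide bound to appendage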
# Target sequence (P63010 whole entry, looked up, the tested form may be a part, one chain of several): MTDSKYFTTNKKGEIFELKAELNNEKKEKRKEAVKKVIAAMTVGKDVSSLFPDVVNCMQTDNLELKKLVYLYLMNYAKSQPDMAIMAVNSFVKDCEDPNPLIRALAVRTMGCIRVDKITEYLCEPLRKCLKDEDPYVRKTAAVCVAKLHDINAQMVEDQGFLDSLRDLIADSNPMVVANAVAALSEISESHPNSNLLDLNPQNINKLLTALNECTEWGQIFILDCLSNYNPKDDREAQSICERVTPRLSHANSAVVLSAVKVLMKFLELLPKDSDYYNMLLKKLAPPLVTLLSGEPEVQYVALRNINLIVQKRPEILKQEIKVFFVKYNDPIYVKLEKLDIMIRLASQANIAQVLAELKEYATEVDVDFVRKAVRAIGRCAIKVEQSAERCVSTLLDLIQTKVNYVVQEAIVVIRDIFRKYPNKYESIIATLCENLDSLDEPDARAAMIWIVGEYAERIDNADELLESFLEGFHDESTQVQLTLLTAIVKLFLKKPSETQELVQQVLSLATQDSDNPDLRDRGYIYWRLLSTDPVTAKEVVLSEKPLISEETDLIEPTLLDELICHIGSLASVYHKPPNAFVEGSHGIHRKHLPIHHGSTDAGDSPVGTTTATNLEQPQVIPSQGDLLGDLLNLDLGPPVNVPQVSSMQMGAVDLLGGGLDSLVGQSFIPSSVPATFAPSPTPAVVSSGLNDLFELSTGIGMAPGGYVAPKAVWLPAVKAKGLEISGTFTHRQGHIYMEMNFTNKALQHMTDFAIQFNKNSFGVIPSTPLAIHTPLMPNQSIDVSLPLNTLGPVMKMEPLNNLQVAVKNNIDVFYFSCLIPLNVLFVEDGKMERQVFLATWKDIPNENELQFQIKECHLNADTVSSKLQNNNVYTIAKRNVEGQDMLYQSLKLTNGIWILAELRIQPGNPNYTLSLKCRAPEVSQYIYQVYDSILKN
# GST-FITC bead: disrupts GST binding to glutathione beads, arrestin-AP2 artifact. GST-fluorescein binding to GSH beads, fluorescence, counter-screen. shares compounds with Arrestin-AP2 inh. inhibition, % at 10 µM. actives 2% (n = 1,300). AID 588338;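 active = inhibition above 50%, about 3 SD of the inhibition seen with non-fluorescent compounds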;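 note: fluorescein maleimide labelled GST captured on 4 micron glutathione beads; higher means more loss of bead fluorescence from quenching or blocked binding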
# Hits are given with their value; n = inactive; u = inconclusive; x = not tested or not shown.
SMILES,ALR H2O2 inh,NALP1 yeast inh,Arrestin-AP2 inh,PolyA inh,DSG3 Ab inh,NALP3 yeast inh,Arr-AP2 CP1,GST-FITC bead
Cc1cc(NC(=O)c2cnn3c(C(F)(F)F)cc(-c4ccc(Br)cc4)nc23)no1,n,n,n,n,x,n,n,n
CC(C)CC1NC(=O)c2cc3ccccc3cc2-n2c1nc1ccc(F)cc1c2=O (stereo unspecified),x,x,x,x,n,x,x,x
O=C(O)c1ccccc1NC1CCCCC1NS(=O)(=O)c1ccccc1 (stereo unspecified),x,n,n,n,n,n,x,x
CC1CCCN(CCCNC(=O)c2ccc3c(c2)N(Cc2ccccc2F)C(=O)c2ccccc2S3(=O)=O)C1 (stereo unspecified),n,n,59,n,n,n,n,n
CCCCNC(=O)N1c2ccccc2CC1C (stereo unspecified),n,n,57,n,n,n,n,n
CCC[C@@H](NS(=O)(=O)c1ccc(C)cc1)C(=O)Oc1ccc2c3c(c(=O)oc2c1)CCC3,n,n,56.5,n,n,n,n,n
COc1ccc(C(=O)Nc2cc(C)nn2-c2nc3ccccc3[nH]2)c(OC)c1,n,n,n,n,n,n,n,n
CCN1C(=O)[C@H]2[C@@H](c3ccc(C(F)(F)F)cc3)N[C@]3(CCCN(Cc4ccc(C)cc4)C3=O)[C@H]2C1=O,x,x,x,x,n,x,x,x
O=C(NN1C(=O)c2ccccc2NC1c1ccoc1)c1ccc([N+](=O)[O-])cc1 (stereo unspecified),x,n,57,n,n,n,n,n
CC1CC(C)CN(C(=O)COC(=O)c2nccnc2N)C1 (stereo unspecified),x,x,62.8,x,n,n,n,n
CSc1cccc(NC(=S)N(Cc2ccc(C)cc2)Cc2ccccn2)c1,n,n,54,n,x,n,n,n
CC1(C)CC(=O)C(C(C2=C(O)CC(C)(C)CC2=O)c2ccc([N+](=O)[O-])cc2)C(=O)C1 (stereo unspecified),n,n,n,n,x,n,x,x
Cc1cc(C)c(NC(=O)CC(=O)c2ccccc2)c(Cl)c1,n,n,n,n,n,n,n,n
O=C(CCC(=O)N1CCCCC1)Nc1ccc(Cl)c(Cl)c1,n,n,84.8,n,n,n,n,n
CCOC(=O)C1CCN(C(=O)c2ccc(N3CCOCC3)c([N+](=O)[O-])c2)CC1,n,x,64,x,n,n,n,n
CCOc1ccc(/C=N/NC(=O)C(=O)NCc2ccco2)cc1,n,n,101.8,n,n,n,n,n
O=C(NCCN1CCCC1=O)C1CCC(=O)N(CCc2cccc(F)c2)C1 (stereo unspecified),n,n,59,n,n,n,n,n
O=C(Nc1cccnc1)c1ccc([N+](=O)[O-])s1,n,x,n,x,n,n,x,x
COc1ccc(OC)c(NC(=O)c2cccc(S(=O)(=O)N(Cc3ccccc3)c3ccccc3OC)c2)c1,n,n,n,n,n,n,x,x
COc1cccc(OC)c1C(=O)Nc1cc2c(cc1N1CCOCC1)n(C)c(=O)n2C,n,n,n,n,n,n,n,n
COc1ccc(CNc2ccc(N3CCN(C(C)=O)CC3)cc2)cc1OC,x,x,n,x,n,x,x,x
CCCn1c(=O)c2[nH]cnc2n(-c2ccc(Cl)cc2)c1=O,n,n,57.8,n,n,n,n,n
O=C(CSc1nc(=O)n2cc(Cl)ccc2n1)Nc1ccc2c(c1)OCO2,n,x,n,n,n,n,x,x
COc1cccc(C(=O)CSc2nccn2C)c1,n,n,n,n,n,n,x,x
CCc1nnc(NC(=O)Cc2cc(OC)c(OC)c(OC)c2)s1,n,n,71,n,n,n,n,n
SMILES,ALR H2O2 inh,NALP1 yeast inh,Arrestin-AP2 inh,PolyA inh,DSG3 Ab inh,NALP3 yeast inh,Arr-AP2 CP1,GST-FITC bead
CC(=O)Oc1ccc(-c2cccc(C(=O)O)c2)cc1,n,n,n,n,n,n,x,x
CC(C)c1cc2c(c(O)c1O)[C@@]13CCCC(C)(C)C1CC2OC3=O (stereo partly specified),n,n,n,n,n,n,x,x
COC(=O)c1cc(C(=O)OCC(=O)NC(=O)c2ccccc2)cc([N+](=O)[O-])c1,n,x,n,n,n,n,x,x
COc1cc(C(=O)Nn2cnnc2)ccc1OC(F)F,n,n,54,n,n,n,n,n
OCCCNc1c2ccccc2nc2ccccc12,n,n,n,n,n,n,x,x
CCCSc1ccc([C@@H]2[C@@H]3C(=O)N(C)C(=O)[C@@H]3[C@]3(C(=O)OC)CCCN23)cc1OC,n,x,59.8,x,n,n,n,n
Cc1cc(C)cc(NC(=O)Cn2c(=O)oc3cc(S(=O)(=O)N4CC(C)CC(C)C4)ccc32)c1 (stereo unspecified),n,n,97,n,n,n,n,n
O=C(CSc1nnc(-c2cccnc2)o1)Nc1ccc(Cl)cc1,n,n,n,n,n,n,x,x
O=C(NC1CCCC1)C(c1ccncc1)N(C(=O)Cn1nnc(-c2ccccc2F)n1)c1cccc(F)c1 (stereo unspecified),n,n,n,n,n,n,x,x
CCOC(=O)c1sc(N)c(C#N)c1CSc1nc2ccc(OCC)cc2[nH]1,n,n,n,n,n,n,x,x
CC(=O)Nc1ncc(N=Nc2cccc(C(F)(F)F)c2)s1,n,n,n,n,n,n,x,x
N#Cc1ccccc1OCC(=O)OCC(=O)NCc1ccc2c(c1)OCO2,n,x,55,x,n,n,n,n
Cc1ccc(NC(=O)CNc2ccccc2N2CCCC2=O)cc1S(=O)(=O)N1CCCCC1,n,x,n,x,n,n,x,x
COc1ccc(N2CCN(C3CCCN(C(=O)c4cccc(C)n4)C3)CC2)cc1 (stereo unspecified),n,n,n,n,n,n,x,x
CN(C(=O)c1cccc(NC(=O)Cc2ccc(NC(=O)C3CCCN(C(=O)C4CCC4)C3)cc2)c1)C1CCCCC1 (stereo unspecified),x,x,n,x,n,x,x,x
CC(C)(C)c1ccccc1OCC(=O)NCc1ccccc1,n,n,64,n,n,n,n,n
COc1ccc2cc(C(=O)Nc3ccc(F)cc3)sc(=O)c2c1OC,n,n,99,n,x,n,n,n
CCOC(=O)C1(Cc2cccc(Cl)c2)CCCN(C(=O)c2cn[nH]c2)C1 (stereo unspecified),n,n,67,n,x,n,n,n
COc1ccc(S(=O)(=O)c2c(O)cc(C)c(NS(=O)(=O)c3ccccc3)c2C)cc1,n,n,n,n,n,x,x,x
O=C(c1ccco1)N(Cc1cc2ccccc2[nH]c1=O)C1CCCCC1,n,n,79,n,n,n,n,n
CC(C)CCN1CCN(Cc2ccc(C#CC(C)(C)O)s2)CC1CCO (stereo unspecified),n,n,62,n,x,n,n,n
